Results as given in ChEMBL document CHEMBL1641377, “Discovery of novel, potent, selective, and orally active human glucagon receptor antagonists containing a pyrazole core” (Bioorg Med Chem Lett, 2011).
The source made the active and inactive calls. The rule behind the calls is not given here.

What was measured:
[1] = Plasma concentration in rhesus monkey at 0.3 mg/kg, po after 4 hrs; format: ADME, organism-based, Macaca mulatta; parameters: dose 0.3 mg/kg, route oral
Method in brief: (§1)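 Overnight-fasted rhesus monkeys received the oral dose 4 h before the glucagon challenge (15 µg/kg im, time zero). Plasma drug level was sampled at the time of the challenge (t = 0, n = 4). Plasma glucose was then followed every 10 min and expressed as the change from time zero.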

[2] = Volume of distribution at steady state in mouse at 1 mg/kg, iv and 2 mg/kg, po; format: ADME, organism-based; conditions: in vivo, read-out: Vdss
Rhesus monkey = assay: Dose normalized AUC in rhesus monkey at 2 mg/kg, po; format: ADME, organism-based, Macaca mulatta; parameters: dose 2 mg/kg, route oral; conditions: in vivo
Glucagon receptor [3] = molecular target: Glucagon receptor (Rattus norvegicus, UniProt P30082); assay: Antagonist activity at rat GCGR assessed as inhibition of glucagon-induced cAMP accumulation; format: functional
[4] = Half life in dog at 0.5 mg/kg, iv and 2 mg/kg, po; format: ADME, organism-based, Canis lupus familiaris; conditions: in vivo
[5] = molecular target: Glucagon-like peptide 1 receptor (Homo sapiens, UniProt P43220); assay: Antagonist activity at human GLP1R expressed in CHO cells assessed as inhibition of glucagon-induced cAMP accumulation; format: functional, cell-based
Cytochrome P450 2C8 = molecular target: T1, Cytochrome P450 2C8 (Homo sapiens, UniProt P10632); assay: Inhibition of CYP2C8; format: ADME
T1 sequence (P10632 whole entry): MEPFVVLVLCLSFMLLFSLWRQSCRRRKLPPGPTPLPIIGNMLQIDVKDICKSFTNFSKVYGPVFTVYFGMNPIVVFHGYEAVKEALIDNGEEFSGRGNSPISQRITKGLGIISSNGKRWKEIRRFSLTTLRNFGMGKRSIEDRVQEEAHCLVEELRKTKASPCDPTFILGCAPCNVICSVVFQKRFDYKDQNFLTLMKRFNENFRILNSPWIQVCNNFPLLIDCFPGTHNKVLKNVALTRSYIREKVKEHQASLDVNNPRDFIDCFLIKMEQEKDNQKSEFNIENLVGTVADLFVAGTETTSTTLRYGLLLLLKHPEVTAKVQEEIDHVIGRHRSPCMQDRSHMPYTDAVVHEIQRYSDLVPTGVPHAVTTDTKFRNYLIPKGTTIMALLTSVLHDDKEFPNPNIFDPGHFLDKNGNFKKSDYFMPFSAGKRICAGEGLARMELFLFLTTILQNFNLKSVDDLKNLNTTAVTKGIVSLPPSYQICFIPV

[6] = Cmax in rat at 2 mg/kg, po; format: ADME, organism-based; parameters: dose 2 mg/kg, route oral; conditions: in vivo
Rattus norvegicus = assay: Dose normalized AUC in rat at 2 mg/kg, po; format: ADME, organism-based; parameters: dose 2 mg/kg, route oral; conditions: in vivo
Mus musculus [7] = assay: Antidiabetic activity in transgenic mouse expressing human GCGR assessed as inhibition of glucagon-induced blood glucose excursion at 30 mg/kg, po administered 60 mins before glucagon challenge measured after 48 mins; format: functional, organism-based; parameters: dose 30 mg/kg
Method in brief: (§2)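 hGCGR transgenic mice (only functional receptor is human GCGR), 9 per group, given compound orally, then glucagon 15 µg/kg IP 60 min later (one arm dosed 30 mpk three hours before challenge); blood glucose monitored at 12, 24, 36 and 48 min after glucagon.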

[8] = Plasma clearance in rhesus monkey at 0.5 mg/kg, iv and 2 mg/kg, po; format: ADME, organism-based, Macaca mulatta
Uncharacterized protein = Uncharacterized protein (Canis lupus familiaris, UniProt A0A8I3N355); assay: Antagonist activity at dog GCGR assessed as inhibition of glucagon-induced cAMP accumulation; format: functional
[9] = Plasma clearance in rat at 1 mg/kg, iv and 2 mg/kg, po; format: ADME, organism-based
Mus musculus [10] = assay: Antidiabetic activity in transgenic mouse expressing human GCGR assessed as inhibition of glucagon-induced blood glucose excursion at 10 mg/kg, po administered 60 mins before glucagon challenge measured after 48 mins; format: functional, organism-based; parameters: dose 10 mg/kg; method in brief: as §2
Glucagon receptor [11] = molecular target: Glucagon receptor (Homo sapiens, UniProt P47871); assay: Antagonist activity at human GCGR expressed in CHO cells assessed as inhibition of glucagon-induced cAMP accumulation; format: functional, cell-based
Method in brief: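 Inhibition of glucagon-induced cAMP accumulation in CHO cells transfected with human GCGR; IC50 derived, n given where replicated.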

Mus musculus [12] = assay: In vivo occupancy of human GCGR transfected in mouse at 30 mg/kg, po after 1 hr; format: functional
Method in brief: (§3)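 In vivo receptor occupancy measured in hGCGR transgenic mice after oral dosing, at 1 h post-dose (30 and 10 mpk) and in a separate experiment at 1, 3 and 8 h after 10 mpk.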

Mus musculus [13] = assay: In vivo occupancy of human GCGR transfected in mouse at 10 mg/kg after 8 hrs; format: functional; method in brief: as §3
Canis familiaris [14] = assay: Cardiotoxicity in dog assessed as effect on cardiovascular parameters at 1 to 10 mg/kg, iv after 30 mins; format: toxicity, organism-based, Canis lupus familiaris, Heart; parameters: dose 1-10 mg/kg, route intravenous; conditions: in vivo, 0.5 h
[15] = Antagonist activity at rhesus monkey GCGR assessed as inhibition of glucagon-induced cAMP accumulation; format: functional, Macaca mulatta
Cytochrome P450 2C9 = Cytochrome P450 2C9 (Homo sapiens, UniProt P11712); assay: Inhibition of CYP2C9; format: ADME
[16] = Bioavailability in dog at 0.5 mg/kg, iv and 2 mg/kg, po; format: ADME, organism-based, Canis lupus familiaris; conditions: in vivo
Mus musculus [17] = assay: Antihyperglycemic activity in streptozotocin-induced diabetes mouse model assessed as decrease in blood glucose AUC level at 30 mg/kg, po after 4 weeks; format: functional; conditions: 672 h
Method in brief: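 Diabetic model: hGCGR transgenic mice on high-fat diet for eight weeks, streptozotocin-treated during the last four weeks; single oral dose, blood glucose AUC over 2–6 h measured.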

[18] = Bioavailability in mouse at 1 mg/kg, iv and 2 mg/kg, po; format: ADME, organism-based; conditions: in vivo
Canis familiaris [19] = assay: Dose normalized AUC in dog at 2 mg/kg, po; format: ADME, organism-based, Canis lupus familiaris; parameters: dose 2 mg/kg, route oral; conditions: in vivo
Glucagon receptor [20] = molecular target: Glucagon receptor (Mus musculus, UniProt Q61606); assay: Antagonist activity at mouse GCGR assessed as inhibition of glucagon-induced cAMP accumulation; format: functional
Mus musculus [21] = assay: In vivo occupancy of human GCGR transfected in mouse at 10 mg/kg after 3 hrs; format: functional; method in brief: as §3
[22] = Volume of distribution at steady state in rhesus monkey at 0.5 mg/kg, iv and 2 mg/kg, po; format: ADME, organism-based, Macaca mulatta; conditions: in vivo, read-out: Vdss
[23] = Plasma clearance in dog at 0.5 mg/kg, iv and 2 mg/kg, po; format: ADME, organism-based, Canis lupus familiaris
[24] = Volume of distribution at steady state in rat at 1 mg/kg, iv and 2 mg/kg, po; format: ADME, organism-based; conditions: in vivo, read-out: Vdss
Cytochrome P450 2D6 = Cytochrome P450 2D6 (Homo sapiens, UniProt P10635); assay: Inhibition of CYP2D6; format: ADME
[25] = molecular target: Pituitary adenylate cyclase-activating polypeptide type I receptor (Homo sapiens, UniProt P41586); assay: Antagonist activity at human PACAPR1 expressed in CHO cells assessed as inhibition of glucagon-induced cAMP accumulation; format: functional, cell-based
[26] = Drug level in blood of transgenic mouse expressing human GCGR at 10 mg/kg, po after 120 mins; format: ADME, organism-based; parameters: dose 10 mg/kg, route oral; conditions: read-out: Drug uptake
Method in brief: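 Blood drug concentration sampled in hGCGR transgenic mice during the oral glucagon-challenge pharmacodynamic assay at 45 and 120 min post dose, 10 and 30 mpk groups, n = 3 per group.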

Mus musculus [27] = assay: In vivo occupancy of human GCGR transfected in mouse at 10 mg/kg, po after 1 hr; format: functional; method in brief: as §3
[28] = Half life in rat at 1 mg/kg, iv and 2 mg/kg, po; format: ADME, organism-based; conditions: in vivo
[29] = Plasma concentration in rhesus monkey at 1 mg/kg, po after 4 hrs; format: ADME, organism-based, Macaca mulatta; parameters: dose 1 mg/kg, route oral; method in brief: as §1

Cytochrome P450 2D6, sequence (P10635 whole entry): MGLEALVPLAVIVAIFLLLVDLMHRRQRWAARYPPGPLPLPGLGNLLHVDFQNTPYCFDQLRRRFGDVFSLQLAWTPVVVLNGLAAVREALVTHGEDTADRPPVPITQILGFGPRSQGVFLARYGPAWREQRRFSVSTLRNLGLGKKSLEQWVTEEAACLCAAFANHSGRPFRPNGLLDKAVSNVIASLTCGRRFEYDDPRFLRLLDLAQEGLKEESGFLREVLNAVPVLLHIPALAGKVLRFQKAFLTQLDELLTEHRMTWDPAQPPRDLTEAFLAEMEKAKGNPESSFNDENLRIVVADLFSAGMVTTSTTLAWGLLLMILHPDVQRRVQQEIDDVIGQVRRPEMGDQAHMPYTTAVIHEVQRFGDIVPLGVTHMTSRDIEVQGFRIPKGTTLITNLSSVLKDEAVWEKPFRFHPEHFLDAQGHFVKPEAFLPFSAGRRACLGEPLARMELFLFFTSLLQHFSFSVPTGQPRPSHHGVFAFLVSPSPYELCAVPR
Uncharacterized protein, sequence (A0A8I3N355 whole entry): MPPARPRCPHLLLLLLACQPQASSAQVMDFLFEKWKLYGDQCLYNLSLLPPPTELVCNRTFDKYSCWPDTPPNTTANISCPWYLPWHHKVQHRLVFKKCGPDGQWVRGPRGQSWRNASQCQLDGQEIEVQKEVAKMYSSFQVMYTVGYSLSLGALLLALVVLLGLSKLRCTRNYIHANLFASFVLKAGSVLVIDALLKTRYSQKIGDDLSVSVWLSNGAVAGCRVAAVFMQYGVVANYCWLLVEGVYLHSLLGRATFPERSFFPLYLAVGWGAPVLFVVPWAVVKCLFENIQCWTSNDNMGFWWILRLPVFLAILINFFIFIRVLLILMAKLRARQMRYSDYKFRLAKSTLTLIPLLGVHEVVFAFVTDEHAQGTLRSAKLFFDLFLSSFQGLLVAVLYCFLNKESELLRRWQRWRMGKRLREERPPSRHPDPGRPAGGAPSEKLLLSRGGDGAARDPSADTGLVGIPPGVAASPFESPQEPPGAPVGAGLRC
Pituitary adenylate cyclase-activating polypeptide type I receptor, sequence (P41586 whole entry): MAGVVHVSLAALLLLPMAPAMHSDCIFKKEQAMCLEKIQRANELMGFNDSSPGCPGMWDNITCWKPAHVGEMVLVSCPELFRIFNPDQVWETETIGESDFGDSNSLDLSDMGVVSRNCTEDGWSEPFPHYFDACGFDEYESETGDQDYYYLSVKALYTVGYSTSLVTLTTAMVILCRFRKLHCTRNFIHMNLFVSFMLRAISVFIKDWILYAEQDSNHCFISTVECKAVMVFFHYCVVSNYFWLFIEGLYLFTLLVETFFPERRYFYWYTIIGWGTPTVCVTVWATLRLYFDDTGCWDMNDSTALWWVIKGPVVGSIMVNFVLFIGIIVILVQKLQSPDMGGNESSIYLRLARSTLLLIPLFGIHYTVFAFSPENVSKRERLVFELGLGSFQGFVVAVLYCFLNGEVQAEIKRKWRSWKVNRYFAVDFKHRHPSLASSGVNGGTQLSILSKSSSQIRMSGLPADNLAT
Glucagon receptor (Mus musculus, UniProt Q61606), sequence (Q61606 whole entry): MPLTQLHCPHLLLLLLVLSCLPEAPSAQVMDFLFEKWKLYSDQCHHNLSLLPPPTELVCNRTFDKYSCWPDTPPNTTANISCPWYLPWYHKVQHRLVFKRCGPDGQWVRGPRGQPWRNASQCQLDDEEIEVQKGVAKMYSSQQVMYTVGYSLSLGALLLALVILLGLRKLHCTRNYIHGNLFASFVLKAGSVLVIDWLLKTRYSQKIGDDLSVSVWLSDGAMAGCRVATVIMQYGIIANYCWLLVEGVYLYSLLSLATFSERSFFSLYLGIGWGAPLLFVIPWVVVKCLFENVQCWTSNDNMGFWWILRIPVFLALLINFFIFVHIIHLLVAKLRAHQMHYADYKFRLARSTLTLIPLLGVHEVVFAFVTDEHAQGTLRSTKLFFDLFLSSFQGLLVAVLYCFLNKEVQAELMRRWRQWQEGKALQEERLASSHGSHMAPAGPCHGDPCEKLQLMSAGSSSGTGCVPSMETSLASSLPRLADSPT
Glucagon-like peptide 1 receptor, sequence (P43220 whole entry): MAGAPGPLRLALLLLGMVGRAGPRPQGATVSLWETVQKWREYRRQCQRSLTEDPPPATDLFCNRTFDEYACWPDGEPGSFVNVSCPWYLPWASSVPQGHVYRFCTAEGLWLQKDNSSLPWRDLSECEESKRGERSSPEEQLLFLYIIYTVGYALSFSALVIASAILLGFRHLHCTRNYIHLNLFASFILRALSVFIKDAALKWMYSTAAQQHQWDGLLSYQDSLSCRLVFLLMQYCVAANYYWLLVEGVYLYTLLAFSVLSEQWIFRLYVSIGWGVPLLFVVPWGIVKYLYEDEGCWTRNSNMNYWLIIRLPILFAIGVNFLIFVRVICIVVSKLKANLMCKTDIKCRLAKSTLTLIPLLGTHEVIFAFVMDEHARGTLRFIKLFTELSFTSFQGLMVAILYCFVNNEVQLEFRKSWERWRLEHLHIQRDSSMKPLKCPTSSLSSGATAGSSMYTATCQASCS
Cytochrome P450 2C9, sequence (P11712 whole entry): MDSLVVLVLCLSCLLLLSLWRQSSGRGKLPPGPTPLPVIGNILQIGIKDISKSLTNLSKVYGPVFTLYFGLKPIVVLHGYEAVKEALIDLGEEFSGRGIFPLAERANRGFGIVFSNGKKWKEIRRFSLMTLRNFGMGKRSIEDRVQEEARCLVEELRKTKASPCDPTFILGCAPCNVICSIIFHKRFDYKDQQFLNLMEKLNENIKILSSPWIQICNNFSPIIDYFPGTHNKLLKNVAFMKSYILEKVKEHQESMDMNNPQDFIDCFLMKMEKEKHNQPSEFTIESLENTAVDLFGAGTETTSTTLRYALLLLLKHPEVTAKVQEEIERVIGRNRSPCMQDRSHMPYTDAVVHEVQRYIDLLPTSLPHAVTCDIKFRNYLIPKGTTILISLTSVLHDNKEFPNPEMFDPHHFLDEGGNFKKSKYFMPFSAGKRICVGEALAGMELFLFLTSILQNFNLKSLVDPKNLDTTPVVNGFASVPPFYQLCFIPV
Glucagon receptor (Homo sapiens, UniProt P47871), sequence (P47871 whole entry): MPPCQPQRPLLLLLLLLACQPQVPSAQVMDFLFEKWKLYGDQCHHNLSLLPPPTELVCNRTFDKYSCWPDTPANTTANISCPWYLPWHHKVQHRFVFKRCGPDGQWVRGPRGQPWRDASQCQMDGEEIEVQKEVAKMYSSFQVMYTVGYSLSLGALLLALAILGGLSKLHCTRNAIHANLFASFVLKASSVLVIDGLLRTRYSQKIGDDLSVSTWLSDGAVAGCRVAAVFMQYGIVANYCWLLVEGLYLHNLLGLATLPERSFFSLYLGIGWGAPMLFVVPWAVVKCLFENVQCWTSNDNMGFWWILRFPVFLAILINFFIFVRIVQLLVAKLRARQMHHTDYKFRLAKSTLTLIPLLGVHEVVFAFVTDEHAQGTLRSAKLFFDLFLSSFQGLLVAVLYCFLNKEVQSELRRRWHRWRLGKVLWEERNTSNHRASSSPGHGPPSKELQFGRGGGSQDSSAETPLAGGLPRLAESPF
Glucagon receptor (Rattus norvegicus, UniProt P30082), sequence (P30082 whole entry): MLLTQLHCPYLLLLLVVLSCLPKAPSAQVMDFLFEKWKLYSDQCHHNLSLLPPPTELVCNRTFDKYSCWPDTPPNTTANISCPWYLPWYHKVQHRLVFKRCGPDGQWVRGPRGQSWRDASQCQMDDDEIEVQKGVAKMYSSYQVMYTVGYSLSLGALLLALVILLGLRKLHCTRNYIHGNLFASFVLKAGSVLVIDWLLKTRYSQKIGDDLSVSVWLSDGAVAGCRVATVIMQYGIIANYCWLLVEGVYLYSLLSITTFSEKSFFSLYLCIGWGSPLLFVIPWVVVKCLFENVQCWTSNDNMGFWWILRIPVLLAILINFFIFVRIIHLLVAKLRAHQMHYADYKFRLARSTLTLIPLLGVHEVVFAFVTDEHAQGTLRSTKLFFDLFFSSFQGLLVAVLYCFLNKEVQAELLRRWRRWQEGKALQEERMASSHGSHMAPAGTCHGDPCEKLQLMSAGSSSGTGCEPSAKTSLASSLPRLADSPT

O=C(O)CCNC(=O)c1ccc(Cn2nc(-c3cc(Cl)cc(Cl)c3)cc2-c2ccc(OC(F)(F)F)cc2)cc1
concentration at 4 h [1]: 130 nM | Vd [2]: 1.1 L/kg | AUC (Rhesus monkey): 30 µM·kg·h/mg | IC50 (Glucagon receptor [3]): 2.6 µM | half-life [4]: 3.6 h | IC50 [5]: > 10 µM | IC50 (Cytochrome P450 2C8): 19 µM | Cmax [6]: 1600 nM | AUC (Rattus norvegicus): 11 µM·kg·h/mg | inhibition (Mus musculus [7]): Active | clearance [8]: 0.68 mL/min/kg | IC50 (Uncharacterized protein): 0.4 µM | clearance [9]: 1.6 mL/min/kg | inhibition (Mus musculus [10]): Active | IC50 (Glucagon receptor [11]): 0.11 µM | Activity (Mus musculus [12]): 87% | Activity (Mus musculus [13]): 51% | Activity (Canis familiaris [14]): Non-toxic | IC50 [15]: 0.14 µM | IC50 (Cytochrome P450 2C9): 5.8 µM | bioavailability [16]: 46% | inhibition in vivo at 30 mg/kg (Mus musculus [17]): 37% | bioavailability [18]: 15% | AUC (Canis familiaris [19]): 27 µM·kg·h/mg | IC50 (Glucagon receptor [20]): 2 µM | Activity (Mus musculus [21]): 60% | Vd [22]: 0.55 L/kg | clearance [23]: 0.49 mL/min/kg | Vd [24]: 0.75 L/kg | IC50 (Cytochrome P450 2D6): > 100 µM | IC50 [25]: > 7 µM | concentration at 2 h [26]: 3350 nM | Activity (Mus musculus [27]): 51% | half-life [28]: 6.5 h | concentration at 4 h [29]: 600 nM
